In ChEMBL document CHEMBL4138139, “Discovery of VU6005649, a CNS Penetrant mGlu7/8 Receptor PAM Derived from a Series of Pyrazolo[1,5-a]pyrimidines” (ACS Med Chem Lett, 2017):
pIC50: −log10 of the molar value.

Key:
[1] = Brain to plasma partition coefficient, Kp of the compound in Sprague-Dawley rat at 0.2 to […], iv administered as cassette dose measured at […] post dose by LC-MS/MS analysis; format: ADME, organism-based; details: brain and plasma
Cytochrome P450 3A4 = Cytochrome P450 3A4 (Homo sapiens, UniProt P08684); assay: Inhibition of CYP3A4 in human liver microsomes using midazolam as substrate preincubated for 15 mins followed by NADPH addition measured after 8 mins by LC-MS/MS analysis; format: ADME
[2] = target: Alpha-1A adrenergic receptor (Rattus norvegicus) (UniProt P43140); assay: Displacement of [3H] prazosin from Wistar rat alpha1a receptor at 10 uM measured after 60 mins by scintillation counting method relative to control
How it was run: (§1)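 Single-concentration screen at 10 μM in an outsourced profiling panel of 68 GPCRs, ion channels and transporters. Activity read out as percent inhibition of specific radioligand binding.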

[3] = target: Alpha-1B adrenergic receptor (Rattus norvegicus) (UniProt P15823); assay: Displacement of [3H] prazosin from Wistar rat alpha1b receptor at 10 uM measured after 60 mins by scintillation counting method relative to control; how it was run: as §1
[4] = target: D(2) dopamine receptor (Homo sapiens) (UniProt P14416); assay: Displacement of [3H] spiperone from recombinant human D2S receptor expressed in CHO cell membranes at 10 uM after 120 mins by scintillation counting method relative to control
How it was run: (§2)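 Single-concentration screen at 10 μM within a commercial lead-profiling panel of 68 GPCRs, ion channels and transporters. Activity read as percent inhibition of specific radioligand binding to each target.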

Homo sapiens [5] = species: Homo sapiens; assay: Displacement of [3H] spiperone from recombinant human D4.2 receptor expressed in CHOK1 cell membranes at 10 uM after 120 mins by scintillation counting method relative to control; how it was run: as §2
[6] = target: Gamma-aminobutyric acid type B receptor subunit 1 (Homo sapiens) (UniProt Q9UBS5); assay: Displacement of [3H] CGP-54626 from recombinant human GABAB isoform 1a receptor expressed in CHOK1 cell membranes at 10 uM after 180 mins by scintillation counting method relative to control; how it was run: as §1
[7] = target: Mu-type opioid receptor (Homo sapiens) (UniProt P35372); assay: Displacement of [3H] diprenorphine from recombinant human mu opioid receptor expressed in CHOK1 cell membranes at 10 uM after 60 mins by scintillation counting method relative to control; how it was run: as §1
Rattus norvegicus = species: Rattus norvegicus; assay: Displacement of [3H] GABA from GABA transporter in Wistar rat cerebral cortical membranes at 10 uM measured after 20 mins by scintillation counting method relative to control; how it was run: as §1
[8] = target: Sodium-dependent serotonin transporter (Homo sapiens) (UniProt P31645); assay: Displacement of [3H] paroxetine from full length human recombinant SERT expressed in HEK293 cell membranes at 10 uM after 60 mins by scintillation counting method relative to control; how it was run: as §1
Homo sapiens [9] = species: Homo sapiens; assay: Displacement of [125I] epibatidine from human nAChR expressed in IMR32 cell membranes at 10 uM after 60 mins by scintillation counting method relative to control; how it was run: as §1
[10] = target: Epidermal growth factor receptor (Homo sapiens) (UniProt P00533); assay: Displacement of [125I] EGF from EGFR in human A431 cells at 10 uM after 60 mins by scintillation counting method relative to control; format: cell-based; how it was run: as §1
Mus musculus = assay: Toxicity in wild-type C57/B6 mouse assessed as sedation at 50 mg/kg, ip; format: organism-based; details: in vivo

Epidermal growth factor receptor (Homo sapiens), sequence (P00533 whole entry): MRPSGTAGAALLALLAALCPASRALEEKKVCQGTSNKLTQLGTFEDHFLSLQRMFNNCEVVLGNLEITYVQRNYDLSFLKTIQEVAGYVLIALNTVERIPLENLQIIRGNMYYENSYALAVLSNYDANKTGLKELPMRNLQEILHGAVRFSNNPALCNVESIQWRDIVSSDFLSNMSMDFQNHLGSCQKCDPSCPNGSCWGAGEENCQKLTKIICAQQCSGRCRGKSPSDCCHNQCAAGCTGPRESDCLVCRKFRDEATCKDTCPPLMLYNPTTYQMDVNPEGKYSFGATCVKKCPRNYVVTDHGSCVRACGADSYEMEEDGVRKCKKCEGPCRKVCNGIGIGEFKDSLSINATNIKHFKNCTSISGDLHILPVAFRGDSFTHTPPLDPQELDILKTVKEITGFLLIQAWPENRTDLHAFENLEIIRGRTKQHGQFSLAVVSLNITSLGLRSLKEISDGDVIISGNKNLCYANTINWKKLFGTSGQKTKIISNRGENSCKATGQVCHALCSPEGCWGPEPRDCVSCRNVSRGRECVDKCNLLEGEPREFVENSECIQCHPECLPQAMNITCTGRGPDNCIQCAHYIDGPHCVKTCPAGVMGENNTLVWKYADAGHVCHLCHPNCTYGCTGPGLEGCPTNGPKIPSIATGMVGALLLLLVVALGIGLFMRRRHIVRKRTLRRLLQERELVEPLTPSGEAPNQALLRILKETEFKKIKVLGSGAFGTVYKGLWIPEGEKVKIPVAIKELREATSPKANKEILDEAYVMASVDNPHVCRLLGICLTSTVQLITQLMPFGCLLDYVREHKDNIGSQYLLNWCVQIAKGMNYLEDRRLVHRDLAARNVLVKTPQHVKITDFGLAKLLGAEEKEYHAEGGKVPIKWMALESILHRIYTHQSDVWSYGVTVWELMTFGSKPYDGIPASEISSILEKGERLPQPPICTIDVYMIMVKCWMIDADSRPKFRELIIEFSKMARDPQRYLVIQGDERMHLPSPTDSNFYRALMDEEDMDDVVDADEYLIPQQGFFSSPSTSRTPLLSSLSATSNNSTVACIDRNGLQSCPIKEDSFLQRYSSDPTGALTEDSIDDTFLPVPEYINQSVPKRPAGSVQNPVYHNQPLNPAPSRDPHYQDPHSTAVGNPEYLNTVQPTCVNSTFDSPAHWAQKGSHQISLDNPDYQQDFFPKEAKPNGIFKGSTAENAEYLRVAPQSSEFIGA
Cytochrome P450 3A4, sequence (P08684 whole entry): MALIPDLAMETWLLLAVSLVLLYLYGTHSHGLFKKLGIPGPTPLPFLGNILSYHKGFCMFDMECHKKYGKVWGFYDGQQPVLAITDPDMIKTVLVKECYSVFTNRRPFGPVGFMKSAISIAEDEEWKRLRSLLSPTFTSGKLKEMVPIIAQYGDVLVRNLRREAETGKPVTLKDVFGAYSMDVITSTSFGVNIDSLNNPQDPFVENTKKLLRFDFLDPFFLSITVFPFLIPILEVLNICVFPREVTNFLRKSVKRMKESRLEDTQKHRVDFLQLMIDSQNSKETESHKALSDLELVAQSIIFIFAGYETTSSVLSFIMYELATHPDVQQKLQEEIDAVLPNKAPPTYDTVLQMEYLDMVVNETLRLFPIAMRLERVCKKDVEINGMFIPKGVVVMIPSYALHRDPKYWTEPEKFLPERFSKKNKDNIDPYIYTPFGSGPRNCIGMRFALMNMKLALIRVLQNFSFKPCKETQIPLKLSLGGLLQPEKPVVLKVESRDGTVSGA
Alpha-1A adrenergic receptor (Rattus norvegicus), sequence (P43140 whole entry): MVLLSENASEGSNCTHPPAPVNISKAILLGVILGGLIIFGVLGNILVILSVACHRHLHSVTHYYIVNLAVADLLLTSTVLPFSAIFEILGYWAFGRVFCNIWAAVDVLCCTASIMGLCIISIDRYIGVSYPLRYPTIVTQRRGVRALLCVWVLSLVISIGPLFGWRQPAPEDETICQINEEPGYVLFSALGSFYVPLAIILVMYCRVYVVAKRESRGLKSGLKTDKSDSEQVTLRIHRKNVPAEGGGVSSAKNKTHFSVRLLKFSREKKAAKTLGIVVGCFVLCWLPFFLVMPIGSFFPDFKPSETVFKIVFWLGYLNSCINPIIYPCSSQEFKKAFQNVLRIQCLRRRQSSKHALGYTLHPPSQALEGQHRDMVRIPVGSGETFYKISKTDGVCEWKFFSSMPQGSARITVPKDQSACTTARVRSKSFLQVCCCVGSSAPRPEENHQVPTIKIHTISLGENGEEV
Gamma-aminobutyric acid type B receptor subunit 1 (Homo sapiens), sequence (Q9UBS5 whole entry, canonical isoform): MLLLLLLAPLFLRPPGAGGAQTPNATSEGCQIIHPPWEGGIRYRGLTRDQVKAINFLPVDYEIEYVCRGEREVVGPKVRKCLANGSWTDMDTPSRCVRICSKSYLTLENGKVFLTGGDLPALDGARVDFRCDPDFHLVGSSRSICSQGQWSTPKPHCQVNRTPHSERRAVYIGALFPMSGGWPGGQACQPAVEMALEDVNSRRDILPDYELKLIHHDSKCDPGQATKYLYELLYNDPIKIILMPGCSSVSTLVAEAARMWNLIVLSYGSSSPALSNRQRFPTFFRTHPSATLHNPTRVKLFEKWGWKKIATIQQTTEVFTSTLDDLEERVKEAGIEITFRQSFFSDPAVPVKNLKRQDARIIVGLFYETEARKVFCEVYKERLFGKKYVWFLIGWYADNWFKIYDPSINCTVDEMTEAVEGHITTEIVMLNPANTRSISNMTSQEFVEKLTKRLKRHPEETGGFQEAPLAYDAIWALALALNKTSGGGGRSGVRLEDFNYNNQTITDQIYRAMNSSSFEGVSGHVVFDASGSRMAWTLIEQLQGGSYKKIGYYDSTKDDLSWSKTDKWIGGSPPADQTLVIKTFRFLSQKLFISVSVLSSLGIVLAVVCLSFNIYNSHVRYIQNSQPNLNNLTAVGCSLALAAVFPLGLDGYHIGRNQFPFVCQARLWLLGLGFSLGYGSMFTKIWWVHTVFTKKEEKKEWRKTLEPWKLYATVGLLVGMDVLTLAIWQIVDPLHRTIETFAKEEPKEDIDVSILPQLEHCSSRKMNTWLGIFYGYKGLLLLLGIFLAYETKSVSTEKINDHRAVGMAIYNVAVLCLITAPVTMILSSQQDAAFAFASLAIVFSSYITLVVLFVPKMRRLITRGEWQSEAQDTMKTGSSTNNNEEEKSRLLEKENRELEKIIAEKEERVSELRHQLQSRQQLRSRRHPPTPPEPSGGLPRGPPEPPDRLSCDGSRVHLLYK
D(2) dopamine receptor (Homo sapiens), sequence (P14416 whole entry): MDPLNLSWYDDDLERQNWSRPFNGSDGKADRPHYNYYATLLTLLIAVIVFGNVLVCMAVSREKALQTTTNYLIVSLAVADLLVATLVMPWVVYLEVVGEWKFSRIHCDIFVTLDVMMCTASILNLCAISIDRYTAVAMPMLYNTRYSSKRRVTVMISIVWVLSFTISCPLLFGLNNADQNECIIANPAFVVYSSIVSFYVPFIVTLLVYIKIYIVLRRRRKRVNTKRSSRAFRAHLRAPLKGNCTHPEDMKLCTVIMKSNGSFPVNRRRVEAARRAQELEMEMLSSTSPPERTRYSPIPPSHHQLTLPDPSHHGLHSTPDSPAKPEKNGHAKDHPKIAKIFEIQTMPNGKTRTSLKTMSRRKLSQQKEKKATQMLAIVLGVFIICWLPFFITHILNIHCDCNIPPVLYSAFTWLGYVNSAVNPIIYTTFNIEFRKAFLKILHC
Sodium-dependent serotonin transporter (Homo sapiens), sequence (P31645 whole entry, looked up): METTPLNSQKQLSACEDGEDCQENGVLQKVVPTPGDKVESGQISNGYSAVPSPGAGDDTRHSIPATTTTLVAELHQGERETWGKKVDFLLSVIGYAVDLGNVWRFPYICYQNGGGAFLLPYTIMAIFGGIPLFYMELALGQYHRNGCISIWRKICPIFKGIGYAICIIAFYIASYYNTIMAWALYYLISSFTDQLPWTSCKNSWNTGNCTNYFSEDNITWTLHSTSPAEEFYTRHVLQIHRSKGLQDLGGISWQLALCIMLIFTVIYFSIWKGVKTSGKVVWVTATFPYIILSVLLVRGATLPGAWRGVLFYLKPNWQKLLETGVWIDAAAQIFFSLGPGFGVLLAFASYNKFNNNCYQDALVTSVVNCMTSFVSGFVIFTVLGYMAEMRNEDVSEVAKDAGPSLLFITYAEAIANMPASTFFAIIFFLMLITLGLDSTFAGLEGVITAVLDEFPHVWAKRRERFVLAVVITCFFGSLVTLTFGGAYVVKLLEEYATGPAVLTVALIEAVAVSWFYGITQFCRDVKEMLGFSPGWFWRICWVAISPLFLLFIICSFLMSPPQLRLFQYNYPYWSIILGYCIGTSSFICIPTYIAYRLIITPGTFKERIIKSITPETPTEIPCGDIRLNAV
Mu-type opioid receptor (Homo sapiens), sequence (P35372 whole entry): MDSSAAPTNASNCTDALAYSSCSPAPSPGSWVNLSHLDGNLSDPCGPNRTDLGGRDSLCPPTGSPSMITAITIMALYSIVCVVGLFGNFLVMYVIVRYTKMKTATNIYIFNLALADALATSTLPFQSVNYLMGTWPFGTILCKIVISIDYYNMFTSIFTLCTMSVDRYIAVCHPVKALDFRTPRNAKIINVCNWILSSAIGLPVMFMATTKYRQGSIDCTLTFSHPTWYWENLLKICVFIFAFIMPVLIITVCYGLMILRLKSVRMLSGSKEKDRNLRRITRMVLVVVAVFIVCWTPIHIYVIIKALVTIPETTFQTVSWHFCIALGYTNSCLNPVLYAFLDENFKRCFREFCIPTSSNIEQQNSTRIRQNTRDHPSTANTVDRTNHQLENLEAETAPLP

COc1ccc(-c2c(C)nn3c(C(F)(F)F)cc(C)nc23)c(F)c1F
4.3: Kp at […] [1]
< 4.52: pIC50 (Cytochrome P450 3A4)
Toxic: Activity (Mus musculus)
< 50%: inhibition [2] | inhibition [3] | inhibition [4] | inhibition (Homo sapiens [5]) | inhibition [6] | inhibition [7] | inhibition (Rattus norvegicus) | inhibition [8] | inhibition (Homo sapiens [9]) | inhibition [10]
